Results on ten compounds are retold here after publication PMC3052282 (Journal of biomolecular screening, 2010).

Experiment [1] concerns the target T1, DnaK-DnaJ (Escherichia coli, UniProt P0A6Y8). The experiment is described as follows: High throughput ATPase assay of DnaK-DnaJ. The format is biochemical. To be noted: for inhibition of DnaK-DnaJ ATPase activity upon re-testing: repurchased (fresh) samples.
In experiment [2] the target is firefly luciferase [luciferase: P08659]. The experiment is described as follows: ELISA. (In general: ELISA stands for enzyme-linked immunosorbent assay.)
Sequence of firefly luciferase [luciferase: P08659] (P08659 whole entry): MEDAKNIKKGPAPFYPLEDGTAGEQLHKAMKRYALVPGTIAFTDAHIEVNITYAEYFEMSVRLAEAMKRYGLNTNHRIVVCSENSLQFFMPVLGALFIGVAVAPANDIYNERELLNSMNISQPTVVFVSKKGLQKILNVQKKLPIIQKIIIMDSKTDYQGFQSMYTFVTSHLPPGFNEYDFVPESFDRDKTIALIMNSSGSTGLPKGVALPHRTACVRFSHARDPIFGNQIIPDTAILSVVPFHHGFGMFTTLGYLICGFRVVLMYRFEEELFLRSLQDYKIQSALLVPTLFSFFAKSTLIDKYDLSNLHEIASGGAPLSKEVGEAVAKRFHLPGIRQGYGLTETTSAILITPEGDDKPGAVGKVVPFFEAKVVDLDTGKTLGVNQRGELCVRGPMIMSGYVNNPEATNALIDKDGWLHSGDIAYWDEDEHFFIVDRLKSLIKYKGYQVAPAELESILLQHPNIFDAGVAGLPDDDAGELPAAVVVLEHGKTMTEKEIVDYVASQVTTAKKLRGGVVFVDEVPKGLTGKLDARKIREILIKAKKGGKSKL
For experiment [3], the target named is DnaK binding to luciferase (Escherichia coli, UniProt P0A6Y8). Kind of experiment: ELISA of DnaK binding to the model substrate firefly luciferase. To be noted: 0.05 μM DnaK + 1 mM ATP.
Sequence of DnaK binding to luciferase (P0A6Y8 whole entry): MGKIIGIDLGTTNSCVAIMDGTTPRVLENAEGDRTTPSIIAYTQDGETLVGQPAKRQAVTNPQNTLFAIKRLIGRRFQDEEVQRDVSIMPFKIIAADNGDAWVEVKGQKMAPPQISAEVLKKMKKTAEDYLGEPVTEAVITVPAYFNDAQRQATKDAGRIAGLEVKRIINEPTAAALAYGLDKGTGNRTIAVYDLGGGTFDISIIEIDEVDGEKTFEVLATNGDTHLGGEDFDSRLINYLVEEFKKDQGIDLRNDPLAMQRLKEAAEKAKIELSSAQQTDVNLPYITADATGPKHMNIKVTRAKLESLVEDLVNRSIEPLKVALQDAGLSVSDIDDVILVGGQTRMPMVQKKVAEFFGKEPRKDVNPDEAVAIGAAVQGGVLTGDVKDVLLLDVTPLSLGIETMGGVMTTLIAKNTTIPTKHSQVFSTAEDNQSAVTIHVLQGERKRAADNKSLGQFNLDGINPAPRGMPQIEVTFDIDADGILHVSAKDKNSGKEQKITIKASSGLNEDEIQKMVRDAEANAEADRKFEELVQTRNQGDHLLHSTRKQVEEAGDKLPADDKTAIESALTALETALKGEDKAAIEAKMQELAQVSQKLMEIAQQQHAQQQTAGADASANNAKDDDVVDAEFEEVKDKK
In experiment [4] the target is T1, DnaK-DnaJ. Kind of experiment: DnaJ-mediated stimulation of ATP turnover by DnaK. The format is biochemical. To be noted: DnaK 0.6 μM. The method in brief:
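E. coli DnaK (purified) at 0.6 µM with DnaJ titrated, in 100 mM Tris-HCl, 20 mM KCl, 6 mM MgCl2, 0.01% Triton X-100, pH 7.4. Reaction started with 7 mM ATP stock and run 3 h at 37 °C. Quinaldine red–molybdate reagent added for 2 min, quenched with sodium citrate, then 15 min at 37 °C. Absorbance read at 530 nm; triplicates.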

A further experiment has as its target DnaK (Escherichia coli, UniProt P0A6Y8). The experiment is described as follows: Intrinsic ATPase activity of DnaK. The format is biochemical. To be noted: without DnaJ stimulation.

Entries after “also recorded” stand apart in the source; their conditions may differ. A value given as a limit tells only on which side of the number the result lay.

T1 sequence (P0A6Y8 whole entry): as above
Sequence of Escherichia coli heat shock protein 70 (Hsp70/DnaK) (P0A6Y8 whole entry): as above
Sequence of DnaK (P0A6Y8 whole entry): as above

Take `O=C(O)c1cccc2c1NC(c1ccc([N+](=O)[O-])cc1)C1CC=CC21` (stereo not drawn) [1a, 4-(4-nitrophenyl)-3a,4,5,9b-tetrahydro-3H-cyclopenta[c]quinoline-6-carboxylic acid]: the “inhibition of DnaK-DnaJ ATPase activity upon re-testing” value (“inhibition” below) against DnaK-DnaJ [1] was “none of these compounds were inhibitors”.

With `Cc1cc(C(F)(F)F)c(C#N)c(SCC(=O)c2ccccc2)n1` [3a, 6-methyl-2-((2-oxo-2-phenylethyl)thio)-4-(trifluoromethyl)nicotinonitrile], the half-inhibitory concentration (IC50) (as a rule, the midpoint of a concentration-inhibition curve) against DnaK-DnaJ [1] is > 500 µM. Same read-out and setting: the figure for `CCOC(=O)c1c(N)n(-c2ccccc2)c2nc3ccccc3nc12` [2a, ethyl 2-amino-1-phenyl-1H-pyrrolo[2,3-b]quinoxaline-3-carboxylate] is > 500 µM. In the case of `O=C(O)c1ccc2c(c1)C1C=CCC1C(c1cccc(C(F)(F)F)c1)N2` (stereo not drawn) [1c, 4-(3-(trifluoromethyl)phenyl)-3a,4,5,9b-tetrahydro-3H-cyclopenta[c]quinoline-8-carboxylic acid], the “inhibition” value at DnaK-DnaJ [1] is listed as “none of these compounds were inhibitors”. With “Escherichia coli heat shock protein 70 (Hsp70/DnaK) (from UniProt P0A6Y8 1-638) (natural protein)”, in experiment [2], the Kd (in general, a measure of binding affinity in units of concentration) was 0.26 µM. In the case of `CCc1ccc(C2Nc3ccc(C(=O)O)cc3C3C=CCC32)cc1` (stereo not drawn) [1d, 4-(4-ethylphenyl)-3a,4,5,9b-tetrahydro-3H-cyclopenta[c]quinoline-8-carboxylic acid], the “inhibition” value against DnaK-DnaJ [1] is “none of these compounds were inhibitors”. Regarding `O=C(O)c1ccc2c(c1)C1C=CCC1C(c1ccc(Cl)cc1)N2` (stereo not drawn) [1b, 4-(4-chlorophenyl)-3a,4,5,9b-tetrahydro-3H-cyclopenta[c]quinoline-8-carboxylic acid], on DnaK-DnaJ [1], the “inhibition” value is recorded as “none of these compounds were inhibitors”. As for `COc1cc(C(=O)NS(=O)(=O)c2ccccc2C)ccc1Cc1cn(C)c2ccc(NC(=O)OC3CCCC3)cc12` [3c, cyclopentyl (3-(2-methoxy-4-((o-tolylsulfonyl)carbamoyl)benzyl)-1-methyl-1H-indol-5-yl) carbamate], inhibition against DnaK-DnaJ [1] was half-maximal at 37 ± 1 µM (IC50). Besides, the “effect on apparent affinity of DnaK for luciferase” value in experiment [3] was “significantly improved the apparent affinity; also recorded: significantly enhanced this interaction”. Also, the “K0.5 of DnaJ” value is 0.18 ± 0.01 µM at DnaK-DnaJ [4] (in presence of 25 μM compound), 0.96 ± 0.16 µM on DnaK-DnaJ [4] (in presence of 50 μM compound) and “greater than 2 μM” on DnaK-DnaJ [4] (in presence of 100 μM compound). Also, the “effect on the intrinsic ATPase activity of DnaK” value on DnaK is recorded as “little effect on the intrinsic ATPase activity”. Take `CCOC(=O)c1c(N)sc2c1CCN(C(C)=O)C2` [3b, ethyl 6-acetyl-2-amino-4,5,6,7-tetrahydrothieno[2,3-c]pyridine-3-carboxylate]: the half-maximal inhibitory concentration (IC50) against DnaK-DnaJ [1] is > 500 µM. On the same count and under the same terms, the figure for `CCCCCCn1c(N)c(C(=O)OCC)c2nc3ccccc3nc21` [2b, ethyl 2-amino-1-hexyl-1H-pyrrolo[2,3-b]quinoxaline-3-carboxylate] is > 500 µM.
